Measured values of several laboratories.
Compare with care: the assays were run in different laboratories.
AChE: AChE (Phlebotomus papatasi, UniProt M1F887)
M-phase phosphoprotein 8 chromodomain: M-phase phosphoprotein 8, chromodomain (Homo sapiens, UniProt Q99549)
HTR1A: 5-hydroxytryptamine receptor 1A (HTR1A, Homo sapiens, UniProt P08908)
IKBKB: Inhibitor of nuclear factor kappa-B kinase subunit beta (IKBKB, Homo sapiens, UniProt O14920)

COc1ncccc1-c1cnn2ccc(N3CCN(C(=O)OC(C)C)CC3)nc12 — IC50 (Alpha-2C adrenergic receptor (ADRA2C, Homo sapiens, UniProt P18825); cell-free assay): > 30000 nM
CNC(=O)Oc1cccc2c1OC(C)(C)C2 — IC50 (AChE; enzyme activity, inhibitor): 8 nM
CCN(CCCC[C@H](NC(=O)[C@H](CC(C)C)NC(=O)[C@H](C)NC(=O)[C@H](Cc1ccccc1)NC(=O)c1ccc(NC)cc1)C(=O)N[C@@H](CO)C(N)=O)C(C)C — IC50 (M-phase phosphoprotein 8 chromodomain; cell-free assay, TR-FRET): 4400 nM
CC(CCc1ccccc1)NC(C)C(O)c1ccc(O)cc1 (centres unmarked) — IC50 (HTR1A; ligand displacement, radioligand): 3380 nM
CCN(CCCC[C@H](NC(=O)[C@H](CC(C)C)NC(=O)[C@H](C)NC(=O)[C@H](Cc1ccccc1)NC(=O)c1ccc(N)cc1)C(=O)N[C@@H](CO)C(N)=O)C(C)C — IC50 (M-phase phosphoprotein 8 chromodomain; cell-free assay, TR-FRET): 1800 nM
COCCOCOc1cc(OCc2ccc(Br)cc2)c(C(=O)/C=C/c2ccc(C(=O)O)cc2)cc1C12CC3CC(CC(C3)C1)C2 — IC50 (IKBKB; enzyme activity, inhibitor, TR-FRET): 2730 nM
CCCCCNC(=N)N/N=C/c1c[nH]c2ccc(OC)cc12 — IC50 (HTR1A; calcium signal, antagonist): 870 nM
CCN(CCCC[C@H](NC(=O)[C@H](Cc1ccccc1)NC(=O)[C@H](C)NC(=O)[C@H](Cc1ccccc1)NC(=O)c1cccnc1)C(=O)N[C@@H](CO)C(N)=O)C(C)C — IC50 (M-phase phosphoprotein 8 chromodomain; cell-free assay, TR-FRET): 550 nM
O=C(CCCc1ccc(N(CCCl)CCCl)cc1)NCCC1CCN(CCOc2ccc(Oc3c(-c4ccc(O)cc4)sc4cc(O)ccc34)cc2)CC1 — IC50 (Estrogen receptor (ESR1, Homo sapiens, UniProt P03372); ligand displacement, radioligand): 37 nM
CNC(=O)Oc1cccc2ccccc12 — IC50 (AChE; enzyme activity, inhibitor): 167 nM
COCCOCOc1cc(OCc2cc(F)cc(F)c2)c(C(=O)/C=C/c2ccc(C(=O)O)cc2)cc1C12CC3CC(CC(C3)C1)C2 — IC50 (IKBKB; enzyme activity, inhibitor, TR-FRET): 1830 nM
C=C(C)[C@@H]1CCC(C)=C[C@H]1c1c(O)cc(CCCCC)cc1O — IC50 (G-protein coupled receptor 52 (GPR52, Homo sapiens, UniProt Q9Y2T5); cAMP, antagonist): 2450 nM
O=c1c2ccccc2[se]n1-c1ccccc1 — IC50 (Leucine-rich repeat serine/threonine-protein kinase 2 (LRRK2, Homo sapiens, UniProt Q5S007); enzyme activity, inhibitor, radiometric): 2000 nM
CNC(=O)Oc1cccc2c1OC(C)(C)O2 — IC50 (AChE; enzyme activity, inhibitor): 15 nM
CCN(CCCC[C@H](NC(=O)[C@H](CC(C)C)NC(=O)[C@H](C)NC(=O)[C@H](Cc1ccccc1)NC(=O)c1cccnc1)C(=O)N[C@@H](CO)C(N)=O)C(C)C — IC50 (M-phase phosphoprotein 8 chromodomain; cell-free assay, TR-FRET): 2200 nM
CCOP(=O)(OCC)Oc1ccc2c(C)c(Cl)c(=O)oc2c1 — IC50 (AChE; enzyme activity, inhibitor): 430 nM
CCN(CCCC[C@H](NC(=O)[C@H](CC(C)C)NC(=O)[C@H](C)NC(=O)[C@H](Cc1ccccc1)NC(=O)c1ccc(N)c(Br)c1)C(=O)N[C@@H](CO)C(N)=O)C(C)C — IC50 (M-phase phosphoprotein 8 chromodomain; cell-free assay, TR-FRET): 400 nM
